Species on record: Mus musculus
Assay: Effective dosage for inhibition of maximal electroshock stimulated convulsions
Type: functional
In short: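 Mice (male Carworth Farms #1), groups of at least eight, were given various doses and tested at the previously determined time of peak effect. Protection was defined as abolition of the hind limb tonic extension component of the seizure. Dosing continued until at least two points lay between 0% and 100% protection. The 50% dose and 95% confidence interval were derived by Finney's method.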

Point of comparison: `CCOC(=O)Nc1ccc(NCc2ccc(C)c(Cl)c2)nc1N.Cl`, “Log 1/ED50” value 4.083. Against it:
- CCOC(=O)Nc1ccc(NCc2ccccc2)nc1N.Cl — within 0.2 log units, 4.214
- CCOC(=O)Nc1ccc(NCc2ccc(NC(C)=O)cc2)nc1N.Cl — lower, 3.487
- CCOC(=O)Nc1ccc(NCc2ccc(C(F)(F)F)cc2)nc1N.Cl — within 0.2 log units, 4.146
- CCOC(=O)Nc1ccc(NCc2ccc(Cl)cc2)nc1N.Cl — higher, 4.388
- CCOC(=O)Nc1ccc(NCc2cccc(F)c2)nc1N.Cl — higher, 4.297
- CCOC(=O)Nc1ccc(NCc2ccc(C)cc2C)nc1N.Cl — higher, 4.53
- Cl.Nc1nc(NCc2ccc(Cl)cc2)ccc1NC(=O)Oc1ccccc1 — lower, 3.507
- CCOC(=O)Nc1ccc(NCc2c(C)cc(C)cc2C)nc1N.Cl — higher, 5.268
- CCOC(=O)Nc1ccc(NCc2ccc(F)cc2)nc1N.Cl — within 0.2 log units, 4.13
- CCOC(=O)Nc1ccc(NCc2c(C)cccc2C)nc1N.Cl — higher, 5.01
- Cc1noc(C)c1C(=O)Nc1ccc(NCc2ccc(F)cc2)nc1N.Cl — within 0.2 log units, 3.94
- Cl.Nc1nc(NCc2ccc(F)cc2)ccc1N1CCOC1=O — within 0.2 log units, 4.065
- Cl.Nc1nc(NCc2ccc(F)cc2)ccc1NC(=O)Oc1ccccc1 — lower, 3.724
- Cl.Nc1nc(NCc2ccccc2)ccc1NC(=O)Oc1ccccc1 — within 0.2 log units, 3.942
- COC(=O)Nc1ccc(NCc2ccc(F)cc2)nc1N.Cl — within 0.2 log units, 4.11
- CCOC(=O)Nc1ccc(NCc2ccccc2C)nc1N.Cl — higher, 4.872
- CCOC(=O)Nc1ccc(NC(C)c2ccc(F)cc2)nc1N.Cl (stereo not given) — within 0.2 log units, 3.938
- CCOC(=O)Nc1ccc(NCc2ccc(F)cc2F)nc1N.Cl — higher, 4.321
- CCOC(=O)Nc1ccc(NCc2ccc(S(N)(=O)=O)cc2)nc1N.Cl — lower, 3.572
- CCOC(=O)Nc1ccc(NCc2ccccc2O)nc1N.Cl — within 0.2 log units, 3.896
- Cl.Nc1nc(NCc2ccc(F)cc2)ccc1NC(=O)OCCCl — higher, 4.46
- C=CCOC(=O)Nc1ccc(NCc2ccc(F)cc2)nc1N — higher, 4.48
- CC(=O)Nc1ccc(NCc2ccc(F)cc2)nc1N.Cl — lower, 3.567
- CCOC(=O)Nc1ccc(NCc2ccc(C(C)=O)cc2)nc1N.Cl — lower, 3.831

From ChEMBL document CHEMBL1127458, “Synthesis and quantitative structure-activity relationships of anticonvulsant 2,3,6-triaminopyridines” (J Med Chem, 1994)
